# In ChEMBL document CHEMBL2434891, “Design, synthesis, and in vitro cancer cell growth inhibition evaluation and antimalarial testing of trioxanes installed in cyclic 2-enoate substructures” (Eur J Med Chem, 2013):
# The source made the active and inactive calls. The rule behind the calls is not given here.
# What was measured:
# MV4-11 = test: Antiproliferative activity against human MV4-11 cells after 72 hrs by MTT assay; format: functional, cell-based; details: MV4-11, 72 h
# HCT-116 = test: Cytotoxicity against human HCT116 cells after 72 hrs by SRB assay; format: functional, cell-based; details: HCT-116, 72 h
# Procedure, shortened: (§1)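 Adherent cells grown at 37 °C and 5% CO2. Seeded at 1×10^4/well 24 h before dosing, then 72 h at 10–0.01 µg/mL final. Fixed with cold 50% TCA, stained with 0.4% SRB, dye extracted in 10 mM Tris, read at 540 nm.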
# BALB/3T3 = test: Cytotoxicity against mouse BALB/3T3 cells after 72 hrs by SRB assay; format: cell-based; details: BALB/3T3, 72 h
# Procedure, shortened: as §1, with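 “CO2. A549 and HCT116 were in RPMI 1640/OptiMEM (50:50) with 5% FBS; BALB/3T3 in Dulbecco medium with 10% FBS and pyruvate.” for “CO2.”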
# A549 = test: Cytotoxicity against human A549 cells after 72 hrs by SRB assay; format: functional, cell-based; details: A549, 72 h; procedure, shortened: as §1
# L6 = test: Cytotoxicity against rat L6 cells after 70 hrs by alamar blue assay; details: L6, 70 h
# Plasmodium falciparum = test: Antimalarial activity against erythrocytic stage of Plasmodium falciparum NF54 infected in RBC after 48 hrs by [3H]-hypoxanthine incorporation assay; format: functional, organism-based
# [1] = Binding affinity to hemin assessed as hemin-induced oxidative damage in 0.1 M tris buffer at pH 9 at 25 to 500 uM after 2 hrs by UV-vis absorption spectroscopy in presence of methylene blue
# Procedure, shortened: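 Methylene blue (10 µM) used as substrate for heme-catalysed oxidation. Compound incubated 2 h at 37 °C with hemin (6 µM) and methylene blue in 60% 0.1 M Tris buffer (pH 9.0) and 40% DMSO. Mixture absorbance then read by UV–vis spectrophotometry.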
# [2] = Binding affinity to hemin assessed as complexation of hemin-endoperoxides in 0.1 M tris buffer at pH 9 at 25 to 500 uM after 12 hrs by UV-vis absorption spectroscopy
# Procedure, shortened: (§2)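 Hemin held at 6 µM with compound at 0–500 µM in 60% 0.1 M Tris buffer (pH 9.0) and 40% DMSO. Mixtures incubated 12 h or 24 h.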
# [3] = Binding affinity to hemin assessed as complexation of hemin-endoperoxides in 0.1 M tris buffer at pH 9 at 25 to 500 uM after 24 hrs by UV-vis absorption spectroscopy; procedure, shortened: as §2
smiles,measurement,setting,value
C[C@]12C=C3C(=O)OC(c4ccc(Cl)cc4)C[C@@]3(OO1)OC2c1ccc(Br)cc1 (stereo partly drawn),IC50,MV4-11,4.21 µM
COc1ccc(C2O[C@]34CC(c5ccc(Cl)cc5)N(C(=O)OC(C)(C)C)C(=O)C3=C[C@@]2(C)OO4)cc1 (stereo partly drawn),IC50,HCT-116,5.56 µM
same,IC50,MV4-11,0.661 µM
same,IC50,BALB/3T3,6.87 µM
same,IC50,A549,6.32 µM
COc1ccc(C2O[C@]34CC(c5ccccc5)(c5ccccc5)OC(=O)C3=C[C@@]2(C)OO4)cc1 (stereo partly drawn),IC50,MV4-11,3.78 µM
same,IC50,L6,1.9 µg/mL
same,IC50,Plasmodium falciparum,4.2 µg/mL
C[C@]12C=C3C(=O)OC(c4ccccc4)(c4ccccc4)C[C@@]3(OO1)OC2c1ccc(Cl)cc1 (stereo partly drawn),IC50,MV4-11,3.6 µM
same,IC50,L6,2.03 µg/mL
same,IC50,Plasmodium falciparum,9.88 µg/mL
C[C@]12C=C3C(=O)CC(c4ccccc4)C[C@@]3(OO1)OC2c1ccc([N+](=O)[O-])cc1 (stereo partly drawn),IC50,MV4-11,6.53 µM
same,IC50,L6,5.6 µg/mL
same,IC50,Plasmodium falciparum,3.1 µg/mL
CC1O[C@]23CC(c4ccc(Cl)cc4)N(C(=O)OC(C)(C)C)C(=O)C2=C[C@@]1(C)OO3 (stereo partly drawn),IC50,HCT-116,7.3 µM
same,IC50,MV4-11,1.04 µM
same,IC50,BALB/3T3,6.21 µM
same,IC50,A549,7.2 µM
COc1ccc(C2O[C@]34CC(c5ccc(Cl)cc5)OC(=O)C3=C[C@@]2(C)OO4)cc1 (stereo partly drawn),IC50,MV4-11,4.31 µM
COc1ccc(C2O[C@]34CC(c5ccc(F)cc5)OC(=O)C3=C[C@@]2(C)OO4)cc1 (stereo partly drawn),IC50,HCT-116,8.08 µM
same,IC50,MV4-11,0.582 µM
same,IC50,BALB/3T3,9.06 µM
same,IC50,L6,0.5 µg/mL
same,IC50,Plasmodium falciparum,1.68 µg/mL
same,IC50,A549,11.8 µM
COc1ccc(C2O[C@]34CCCC(=O)C3=C[C@@]2(C)OO4)cc1 (stereo partly drawn),IC50,MV4-11,> 33 µM
same,IC50,L6,4.5 µg/mL
same,IC50,Plasmodium falciparum,3.41 µg/mL
COc1cccc(C2C[C@]34OO[C@](C)(C=C3C(=O)O2)C(C)O4)c1 (stereo partly drawn),IC50,MV4-11,7.76 µM
C[C@]12C=C3C(=O)OC(c4ccccc4Br)C[C@@]3(OO1)OC2c1ccc([N+](=O)[O-])cc1 (stereo partly drawn),IC50,HCT-116,7.08 µM
same,IC50,MV4-11,0.837 µM
same,IC50,BALB/3T3,7.53 µM
same,IC50,A549,11.6 µM
C[C@]12C=C3C(=O)OC(c4ccccc4)(c4ccccc4)C[C@@]3(OO1)OC2c1ccc([N+](=O)[O-])cc1 (stereo partly drawn),IC50,MV4-11,3.79 µM
same,IC50,L6,3.49 µg/mL
same,IC50,Plasmodium falciparum,5.25 µg/mL
C[C@]12C=C3C(=O)CCC[C@@]3(OO1)OC2c1ccc([N+](=O)[O-])cc1 (stereo partly drawn),IC50,MV4-11,> 31 µM
COc1ccc(C2O[C@]34CC(c5ccc(C(F)(F)F)cc5)OC(=O)C3=C[C@@]2(C)OO4)cc1 (stereo partly drawn),IC50,MV4-11,4.84 µM
COc1ccc(C2C[C@]34OO[C@](C)(C=C3C(=O)O2)C(c2ccccc2)O4)cc1OC (stereo partly drawn),IC50,HCT-116,11.7 µM
same,IC50,MV4-11,0.901 µM
same,IC50,BALB/3T3,10.1 µM
same,IC50,L6,0.52 µg/mL
same,IC50,Plasmodium falciparum,3.28 µg/mL
same,IC50,A549,> 24 µM
COC(=O)c1ccc(C2O[C@]34CC(c5ccccc5)(c5ccccc5)OC(=O)C3=C[C@@]2(C)OO4)cc1 (stereo partly drawn),IC50,MV4-11,2.99 µM
same,IC50,L6,1.67 µg/mL
same,IC50,Plasmodium falciparum,5.62 µg/mL
CC(C)(C)OC(=O)N1C(=O)C2=C[C@@]3(C)OO[C@]2(CC1c1ccc(Cl)cc1)OC3c1ccc([N+](=O)[O-])cc1 (stereo partly drawn),IC50,HCT-116,5.54 µM
same,IC50,MV4-11,0.501 µM
same,IC50,BALB/3T3,6.67 µM
same,IC50,L6,1.16 µg/mL
same,IC50,Plasmodium falciparum,1.97 µg/mL
same,IC50,A549,6.22 µM
COc1ccc(C2C[C@]34OO[C@](C)(C=C3C(=O)O2)C(c2ccc([N+](=O)[O-])cc2)O4)cc1 (stereo partly drawn),IC50,HCT-116,7.5 µM
same,IC50,MV4-11,0.735 µM
same,IC50,BALB/3T3,7.36 µM
same,IC50,A549,8.44 µM
CC(C)(C)OC(=O)N1C(=O)C2=C[C@@]3(C)OO[C@]2(CC1c1ccc(Cl)cc1)OC3c1ccccc1 (stereo partly drawn),IC50,HCT-116,6.02 µM
same,IC50,MV4-11,0.517 µM
same,IC50,BALB/3T3,5.46 µM
same,IC50,A549,6.66 µM
CC1O[C@]23CC(c4ccc(F)cc4)OC(=O)C2=C[C@@]1(C)OO3 (stereo partly drawn),IC50,MV4-11,6.89 µM
COc1ccc(C2C[C@]34OO[C@](C)(C=C3C(=O)O2)C(C)O4)cc1OC (stereo partly drawn),IC50,MV4-11,11.1 µM
C[C@]12C=C3C(=O)OC(c4ccc(C(F)(F)F)cc4)C[C@@]3(OO1)OC2c1ccc(Br)cc1 (stereo partly drawn),IC50,MV4-11,5.51 µM
C[C@]12C=C3C(=O)OC(c4ccc(C(F)(F)F)cc4)C[C@@]3(OO1)OC2c1ccccc1 (stereo partly drawn),IC50,HCT-116,7.43 µM
same,IC50,MV4-11,0.779 µM
same,IC50,BALB/3T3,9.01 µM
same,IC50,A549,10.9 µM
CC1O[C@]23CC(c4cccc(Cl)c4)OC(=O)C2=C[C@@]1(C)OO3 (stereo partly drawn),IC50,MV4-11,7.31 µM
C[C@]12C=C3C(=O)OC(c4cccc(Cl)c4)C[C@@]3(OO1)OC2c1ccc([N+](=O)[O-])cc1 (stereo partly drawn),Activity,[1],Active
same,IC50,MV4-11,3.91 µM
same,Activity,[2],Active
same,Activity,[3],Active
CC1O[C@]23CC(c4ccc(Br)cc4)OC(=O)C2=C[C@@]1(C)OO3 (stereo partly drawn),IC50,HCT-116,9.2 µM
same,IC50,MV4-11,0.98 µM
same,IC50,BALB/3T3,12 µM
same,IC50,A549,13 µM
CC1O[C@]23CC(c4ccc(C(F)(F)F)cc4)OC(=O)C2=C[C@@]1(C)OO3 (stereo partly drawn),IC50,HCT-116,9.49 µM
same,IC50,MV4-11,0.895 µM
same,IC50,BALB/3T3,12.5 µM
same,IC50,A549,13.9 µM
C[C@]12C=C3C(=O)OC(c4ccc(Cl)cc4)C[C@@]3(OO1)OC2c1ccc([N+](=O)[O-])cc1 (stereo partly drawn),Activity,[1],Active
same,IC50,HCT-116,7.37 µM
same,IC50,MV4-11,0.593 µM
same,IC50,BALB/3T3,8.21 µM
same,IC50,A549,8.28 µM
same,Activity,[2],Active
same,Activity,[3],Active
COc1ccc(C2O[C@]34CC(c5ccc(OC)c(OC)c5)OC(=O)C3=C[C@@]2(C)OO4)cc1 (stereo partly drawn),IC50,MV4-11,4.38 µM
COC(=O)C1=C[C@]23CCCC[C@@H]2O[C@@]1(C)OO3,IC50,MV4-11,8.08 µM
COc1ccc(C2C[C@]34OO[C@](C)(C=C3C(=O)O2)C(c2ccc([N+](=O)[O-])cc2)O4)cc1OC (stereo partly drawn),Activity,[1],Active
same,IC50,HCT-116,6.79 µM
same,IC50,MV4-11,0.911 µM
same,IC50,BALB/3T3,7.2 µM
same,IC50,A549,7.73 µM
same,Activity,[2],Active
same,Activity,[3],Active
COc1ccc(C2O[C@]34CC(c5ccccc5)CC(=O)C3=C[C@@]2(C)OO4)cc1 (stereo partly drawn),IC50,MV4-11,6.5 µM
